Assay results taken from ChEMBL document CHEMBL4002632, “Development of gallic acid formazans as novel enoyl acyl carrier protein reductase inhibitors for the treatment of tuberculosis” (Bioorg Med Chem Lett, 2017).
≈ marks a conversion by molar mass, not a printed value. Calls of active or inactive are those of the source. The rule behind the calls is not given here.

Assays:
Format in all cases: functional
[1] = tested on: Mycobacterium tuberculosis; experiment: Antimycobacterial activity against isoniazid/rifampicin/kanamycin/streptomycin-resistant Mycobacterium tuberculosis by microplate Alamar Blue assay
Procedure, shortened: (§1)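 MIC against multidrug-resistant M. tuberculosis strains: HR, HRKS, HRKCpm, HRKSXMfxLev and HRS. Linezolid served as reference.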

[2] = tested on: Mycobacterium tuberculosis; experiment: Antimycobacterial activity against isoniazid/rifampicin/kanamycin/capreomycin-resistant Mycobacterium tuberculosis by microplate Alamar Blue assay; procedure, shortened: as §1
[3] = tested on: Mycobacterium tuberculosis; experiment: Antimycobacterial activity against isoniazid/rifampicin-resistant Mycobacterium tuberculosis by microplate Alamar Blue assay; procedure, shortened: as §1
[4] = tested on: Mycobacterium tuberculosis; experiment: Antimycobacterial activity against isoniazid/rifampicin/kanamycin/streptomycin/ofloxacin/moxifloxacin/levofloxacin-resistant Mycobacterium tuberculosis by microplate Alamar Blue assay; procedure, shortened: as §1
[5] = tested on: Mycobacterium tuberculosis; experiment: Antimycobacterial activity against isoniazid/rifampicin/streptomycin-resistant Mycobacterium tuberculosis by microplate Alamar Blue assay; procedure, shortened: as §1

Structure (SMILES) | MIC [1] | MIC [2] | MIC [3] | MIC [4] | MIC [5]
O=C(N/N=C(/N=N/c1ccc([N+](=O)[O-])cc1)c1ccccc1)c1cc(O)c(O)c(O)c1 | 22.3 µM (≈ 9.4 µg/mL) | 14 µM (≈ 5.9 µg/mL) | 2.85 µM (≈ 1.2 µg/mL) | inactive | 5.46 µM (≈ 2.3 µg/mL)
Cc1ccccc1/N=N/C(=N/NC(=O)c1cc(O)c(O)c(O)c1)c1ccccc1 | 16 µM (≈ 6.25 µg/mL) | inactive | 5.89 µM (≈ 2.3 µg/mL) | inactive | 5.89 µM (≈ 2.3 µg/mL)
O=C(N/N=C(/N=N/c1ccccc1Cl)c1ccccc1)c1cc(O)c(O)c(O)c1 | inactive | inactive | 2.9 µM (≈ 1.19 µg/mL) | inactive | 2.95 µM (≈ 1.21 µg/mL)
O=C(N/N=C(/N=N/c1ccc(F)cc1)c1ccccc1)c1cc(O)c(O)c(O)c1 | 0.73 µM (≈ 0.288 µg/mL) | 1.92 µM (≈ 0.757 µg/mL) | 0.49 µM (≈ 0.193 µg/mL) | inactive | 0.96 µM (≈ 0.379 µg/mL)
CC(=O)NC[C@H]1CN(c2ccc(N3CCOCC3)c(F)c2)C(=O)O1 [LINEZOLID] | 2.78 µM (≈ 0.938 µg/mL) | 1.86 µM (≈ 0.627 µg/mL) | 3.7 µM (≈ 1.25 µg/mL) | 1.86 µM (≈ 0.627 µg/mL) | 3.7 µM (≈ 1.25 µg/mL)
COc1ccccc1/N=N/C(=N/NC(=O)c1cc(O)c(O)c(O)c1)c1ccccc1 | inactive | inactive | 23.9 µM (≈ 9.69 µg/mL) | inactive | inactive
COc1ccc(/N=N/C(=N/NC(=O)c2cc(O)c(O)c(O)c2)c2ccccc2)cc1 | 2.92 µM (≈ 1.19 µg/mL) | 7.62 µM (≈ 3.1 µg/mL) | 1.9 µM (≈ 0.772 µg/mL) | 10.6 µM (≈ 4.29 µg/mL) | 1.9 µM (≈ 0.772 µg/mL)
O=C(N/N=C(/N=N/c1ccc(Cl)cc1Cl)c1ccccc1)c1cc(O)c(O)c(O)c1 | 5.16 µM (≈ 2.3 µg/mL) | 7.43 µM (≈ 3.31 µg/mL) | 0.33 µM (≈ 0.147 µg/mL) | 11.4 µM (≈ 5.09 µg/mL) | 1.34 µM (≈ 0.597 µg/mL)
O=C(N/N=C(/N=N/c1ccccc1)c1ccccc1)c1cc(O)c(O)c(O)c1 | inactive | inactive | inactive | inactive | inactive
O=C(N/N=C(/N=N/c1ccccc1[N+](=O)[O-])c1ccccc1)c1cc(O)c(O)c(O)c1 | inactive | inactive | 5.46 µM (≈ 2.3 µg/mL) | inactive | 14.8 µM (≈ 6.25 µg/mL)
